Source: PubChem BioAssay
Shown are actives, neighbours in structure and some others; about 2.9% of the full set was active somewhere.
HTR1E antagonist: blocks the human 5-HT1E serotonin receptor; inhibition, % at 6 µM; CHO 5-HT1E Ga15 NFAT-bla reporter, FRET, antagonist; 65,000 compounds, 0.99% hits;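 active means inhibition above a set limit, the mean inhibition across every tested compound plus 3 SD, cut at about 29% in these data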;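 further: signal is the 460 over 535 nm emission ratio of beta-lactamase substrate; 0% = agonist plus DMSO wells and 100% = wells without agonist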
Target sequence (P28566 whole entry, looked up): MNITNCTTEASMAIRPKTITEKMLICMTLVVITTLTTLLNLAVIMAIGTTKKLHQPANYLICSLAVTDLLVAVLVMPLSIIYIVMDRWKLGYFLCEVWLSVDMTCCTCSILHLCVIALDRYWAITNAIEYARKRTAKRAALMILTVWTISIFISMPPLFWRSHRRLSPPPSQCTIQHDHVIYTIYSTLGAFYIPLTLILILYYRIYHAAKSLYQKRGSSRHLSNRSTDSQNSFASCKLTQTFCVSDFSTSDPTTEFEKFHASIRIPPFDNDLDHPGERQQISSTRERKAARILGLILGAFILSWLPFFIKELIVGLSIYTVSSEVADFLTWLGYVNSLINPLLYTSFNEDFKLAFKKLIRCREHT
5HT1a antag: blocks the human serotonin 5-HT1a receptor; 62,000 compounds, 0.68% hits; AID 612; CHO 5-HT1a Ga15 NFAT-bla reporter, antagonist mode; P08908; inhibition, % at 10 µM;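 active means inhibition above the mean of all tested compounds plus 3 SD, cut at about 43% in these data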;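 further: receptor stimulated by 5-CT agonist at 100 nM near EC80; beta-lactamase reporter measured by ratiometric fluorescence of a cleavable substrate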
HTR1E agonist: agonists of human 5-HT1E serotonin receptor | P28566 | CHO 5-HT1E Ga15 NFAT-bla reporter, FRET; 0% DMSO wells, 100% control agonist wells | activation, % at 6 µM | 65,000 compounds, 0.69% hits | AID 574;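 active means activation above a set limit, the screen-wide mean activation plus 3 SD, cut at about 8.5% in these data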;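 further: 100% = positive control agonist at 1 µM giving full maximal response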
S1P1 ag-PAM: activates or potentiates agonism at human S1P1 receptor. P21453. S1P1 CRE-bla cells, forskolin, beta-lactamase FRET, potentiator mode; S1P1 agonist co-added at EC20, 2 nM; 100% = saturating reference agonist, 0% = basal. activation, % at 9.5 µM. 56,000 compounds, 0.57% hits;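 active means activation above a cutoff set at the mean activation of all tested compounds plus 3 SD, cut at about 54% in these data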;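 further: forskolin at 4 µM as EC80 and the EC20 agonist is SEW2871; 100% = SEW2871 at its EC100 plus forskolin at EC80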
HTR1A agonist: agonists of human 5-HT1a serotonin receptor; P08908; AID 567; CHO 5-HT1a Ga15 NFAT-bla reporter, FRET ratio; 0% basal, 100% maximal reference agonist; activation, % at 10 µM; 65,000 compounds, 0.56% hits;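 active means activation above the screen-wide mean activation plus 3 SD, cut at about 19% in these data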;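 further: 0% = DMSO wells and 100% = 5-CT at EC100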
S1P3 agonist: activates the human S1P3 receptor; activation, % at 4.5 µM; Q99500; 60,000 compounds, 0.1% hits; S1P3 NFAT-BLA reporter cells, agonism, FRET ratio; relative to 1 µM S1P, basal subtracted; AID 373;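 active means activation above the screen-wide mean plus 3 SD, cut at about 4.5% in these data, passing the limit was not always enough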
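material = human S1P3 NFAT-BLA reporter CHO cells | schedule = 4 h compound at 37 °C, 2 h substrate at RT | measured by = fluorescent BLA substrate, ex 405 nm, em 460/535 nm ratio | controls = 1 µM S1P reference | replication = primary once, confirmation triplicate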
Starred values were filed as active, the others as inactive; · = no result given.

SMILES	HTR1E antagonist	5HT1a antag	HTR1E agonist	S1P1 ag-PAM	HTR1A agonist	S1P3 agonist
c1ccc(CCn2nnnc2C(c2cccnc2)N2CCN(c3nc4ccccc4s3)CC2)cc1 (configuration not stated)	2	18	1	-12	2	0
CSc1cccc(NC(=O)Nc2ccccc2)c1	17	26	10*	11	0	-2
Cc1ncc(CO)c2cc(C(N)=O)c(=Nc3ccccc3)oc12	-2	2	0	-12	-1	-1
Cc1cc(NC(=O)c2cc(C3CC3)on2)no1	-14	2	1	-16	-2	1
Cc1oc(-c2ccc(Cl)cc2)nc1CN1CCCC(C(=O)NCc2ccccn2)C1 (configuration not stated)	-2	2	1	5	1	0
CCCCCOc1ccc(C2C(C(C)=O)=C(C)Nc3ncnn32)cc1OC (configuration not stated)	5	-5	0	-26	-3	-1
COc1ccc(-n2c(NC(=O)c3ccco3)c(C#N)c3nc4ccccc4nc32)cc1	11	7	6	-31	22*	4
COc1ccccc1-c1c(C#N)c(SCC(=O)N2CCCC2)nc(C)c1C(N)=O	-5	-9	-1	·	0	·
COc1cccc(-n2c(SCC(=O)Nc3cc(C)on3)nc3c([nH]c4ccccc43)c2=O)c1	32*	28	0	-59	0	0
CC(=O)c1ccc(C(C)(C)c2ccc(C(C)=O)s2)s1	11	2	-1	6	-2	-1
O=C(CSc1nnnn1-c1ccccc1)Nc1nsc(-c2ccccc2)n1	9	7	0	·	-1	-1
Cc1cccc2cc(C#N)c(NCCNS(=O)(=O)c3ccc4c(c3)OCCO4)nc12	24	-13	1	0	4	0
COC(=O)Nc1nc2ccc(C(=O)c3ccccc3)cc2[nH]1	75*	·	1	13	-2	-6
COC(=O)c1cc(CC(=O)c2ccc(O)cc2O)c(C)o1	6	5	0	12	284*	0
COc1cccc(C(=O)Nc2ccc(C(=O)O)cc2)c1	5	2	0	-17	-2	0
O=C(NC(=O)N1CCN(c2ccccc2F)CC1)c1ccccc1	11	5	18*	5	17	0
COc1ccc(NC(=O)CNS(=O)(=O)c2cccc3nonc23)c(OC)c1	-5	-2	-1	·	-4	·
c1ccc(Nc2nc(-c3cccs3)cs2)nc1	-10	24	0	16	0	0
COc1cc(OC)c(-c2nn3c(C4CCCCC4)nnc3s2)cc1OC	33*	-2	1	-75	3	0
O=C(NCc1cccs1)c1csc2ccccc12	-2	-3	0	2	-3	-1
CC1CCCCN1C(=O)CSc1nnc(-c2ccc(Cl)s2)o1 (configuration not stated)	-11	-7	0	23	0	-1
Cc1ccc(OCC(O)CNS(=O)(=O)c2ccccc2C(=O)N2CCCCC2)cc1 (configuration not stated)	-2	-6	0	-9	-2	0
On1onc2c3cc(-c4ccccc4)nc3ccc21	33*	50*	-1	·	0	-1
CCn1c(SCc2ccc(C(=O)OC)o2)nc2sc3c(c2c1=O)CCCC3	-11	6	9.3*	-17	-2	0
CN(C)CCN1C(=O)C(=O)/C(=C(/O)c2ccc(OCc3ccccc3)cc2)C1c1ccncc1 (configuration not stated)	7	6	0	-2	-4	-1
SMILES	HTR1E antagonist	5HT1a antag	HTR1E agonist	S1P1 ag-PAM	HTR1A agonist	S1P3 agonist
CCC(=O)N1CCc2cc(S(=O)(=O)Nc3ccc4c(c3)OCCO4)ccc21	8	7	-1	·	-1	·
CCOc1ccc(OCC)c(NC(=O)CN2CCN(c3cccc(C)c3C)CC2)c1	-7	-11	28*	·	4	·
Cc1ccc(C(=O)Nc2nc(COc3ccccc3)cs2)s1	-1	5	0	98*	-1	-1
COC(=O)c1cc(-c2c(C)oc3cc(OC)ccc3c2=O)c(C)o1	-12	-8	0	-14	1	0
COc1cccc(OCc2nc3c4cnn(-c5ccccc5)c4ncn3n2)c1	2	0	0	6	24*	-1
Clc1ccc2nc(N3CCNCC3)nc(-c3ccccc3)c2c1	-4	·	14*	-50	55*	18*
FC(F)(F)c1cccc(N2CCN(Cc3ccoc3)CC2)c1	2	-1	14*	·	15	0
CSc1cccc(NC(=O)CN(c2cc(C)ccc2C)S(C)(=O)=O)c1	-7	10	0	-1	-3	-1
COCCn1c(N)c(C(=O)OCc2ccccc2)c2nc3ccccc3nc21	6	-30	2	-32	1	0
C(=C\c1ccccc1)/CSc1nnc(-c2ccccn2)n1Cc1ccco1	20	52*	-1	43	1	-1
CC1=C(C(=O)OCc2ccccc2)C(c2ccc(N3CCOCC3)cc2)NC(=O)N1 (configuration not stated)	8	-5	0	-26	0	0
COCCNC(=O)c1c(N)n(CCC2=CCCCC2)c2nc3ccccc3nc12	-26	·	8	-54	29*	4
C=CCn1c(=O)c(C#N)cc2c(=O)n3ccccc3nc21	-28	-44	16*	-80	43*	5.2*
FC(F)(F)c1cccnc1N1CCN(c2ncnc3nc[nH]c23)CC1	5	-8	1	8	1	-1
O=C(CN1CCN(c2ncccn2)CC1)NCCC1=CCCCC1	-9	5	0	·	1	·
CCCCCCNS(=O)(=O)c1nc2nc(C)cc(C)n2n1	-5	-3	1	2	-2	0
COCC(=O)Nc1cccc(Br)c1	-9	1	0	·	20*	1
CCOc1ccccc1OCC(O)CNC (configuration not stated)	-1	-8	2	17	0	0
Cc1ccc(-c2cc(C(F)(F)F)c(C#N)c(SCCC#N)n2)o1	-7	0	6	·	34*	6
CCn1c2ccccc2c2nnc(SCC(=O)c3ccccc3)nc21	31*	-13	-1	-70	3	0
